# Assay outcomes: PubChem BioAssay, Johns Hopkins Ion Channel Center
# Sampled rows, rich in hits. Any-hit rate of the full collection: about 3.5%.
# MrgX1 PAM: positive allosteric modulators of MrgX1, primary screen, HEK293 cells, Fluo-4 calcium flux; Mas-related G-protein coupled receptor member X1 (Homo sapiens), Q96LB2; FDSS; hits give high values; B-score at 10 µM; 0.63% of 310,000 active; AID 588675, 2011;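 active = plate-corrected calcium response at least 3 library SD above typical, normal starting fluorescence, not activating the receptor alone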;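 also: compound read alongside a low EC10 to EC30 dose of BAM8-22 agonist; peak minus trough fluorescence over baseline measured at the second addition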
# Target sequence (Q96LB2 whole entry, looked up): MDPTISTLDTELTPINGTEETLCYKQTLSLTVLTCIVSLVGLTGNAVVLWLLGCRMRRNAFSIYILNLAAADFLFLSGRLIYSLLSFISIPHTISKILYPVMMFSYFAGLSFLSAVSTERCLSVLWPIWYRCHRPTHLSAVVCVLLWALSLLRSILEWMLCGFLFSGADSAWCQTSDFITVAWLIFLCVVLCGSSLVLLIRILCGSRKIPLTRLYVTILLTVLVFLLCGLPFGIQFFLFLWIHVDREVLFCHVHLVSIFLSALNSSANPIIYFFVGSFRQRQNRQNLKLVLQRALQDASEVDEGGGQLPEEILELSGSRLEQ
# RGS4 block: RGS4 inhibitors, primary screen, cell-based, HEK293 M3R inducible RGS4, calcium flux; Regulator of G-protein signaling 4 (Homo sapiens), P49798; Fluo-4 calcium flux; hits give high values; triggered by carbachol at its EC20; B-score at 10 µM; 0.45% of 310,000 active; AID 463165, 2010;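 active = B-score, a plate-corrected calcium signal, over three deviations above library mean, with baseline fluorescence within five deviations of library mean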;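 also: RGS4 expression induced by doxycycline in cells with stable M3 receptor; B-score is computed from the integrated fluorescence ratio over baseline after carbachol; higher B-score means a larger calcium signal and so more RGS4 inhibition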
# Target sequence (P49798 whole entry, looked up): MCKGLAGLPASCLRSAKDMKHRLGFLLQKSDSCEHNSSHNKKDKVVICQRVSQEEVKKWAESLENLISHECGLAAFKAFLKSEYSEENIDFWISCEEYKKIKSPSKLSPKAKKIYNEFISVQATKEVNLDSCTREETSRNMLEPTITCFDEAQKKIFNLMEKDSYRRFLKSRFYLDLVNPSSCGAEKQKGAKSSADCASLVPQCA
# RGS4 pot: RGS4 potentiators or activators, primary screen, cell-based, HEK293 M3R inducible RGS4, calcium flux; carbachol calcium flux Fluo4; hits give low values; AID 463111, 2010; 0.92% of 310,000 active; B-score at 10 µM;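 active = B-score of the integrated calcium signal more than 4 SD below the library mean, with starting fluorescence not abnormally high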;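 also: negative B-score means reduced calcium response which marks RGS4 activation or potentiation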
#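 Also added: carbachol at ECmax as muscarinic agonist stimulus; Assay system: HEK293 cells with stable M3R and inducible RGS4; Timing: overnight RGS4 induction, 30 min dye load 37 °C, 20 min compound RT; Measured by: Fluo4-AM (2 µM) calcium-flux fluorescence, kinetic read.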
# MrgX1 agonist: agonists of human MrgX1 receptor, primary screen, HEK293 cells, Fluo-4 calcium flux; B-score at 10 µM; 0.44% of 310,000 active; Fluo-4 calcium fluorescence, agonist mode; hits give high values; AID 588627, 2011;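 active = calcium response B-score plate-corrected fluorescence ratio at least 3 library SD, with starting fluorescence B-score inside 5 SD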
#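 Assay system: stable human MrgX1 HEK293 cell line. Quantity: 15,000 cells per well. Schedule: cells plated overnight, dye loaded 0.5 h 37 °C, 0.5 h room temperature. Detection: Fluo-4 NW calcium-flux fluorescence, kinetic read. Read-out basis: peak-minus-minimum fluorescence over baseline, converted to B scores. Control set: positive and negative control wells on each plate.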
# MrgX1 antag: antagonists of human MrgX1 receptor, primary screen, HEK293 cells, Fluo-4 calcium flux; AID 588676, 2011; Mas-related G-protein coupled receptor member X1 (Homo sapiens), Q96LB2; B-score at 10 µM; BAM8-22 antagonism; hits give low values; 1.3% of 310,000 active;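 active = calcium-response B-score plate-corrected more than 3 library SD below zero, starting fluorescence within 5 deviations, no agonist response on first addition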;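 also: peak minus trough fluorescence over baseline after final BAM8-22 challenge near maximal dose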
# MrgX1 PAM conf: MrgX1 positive allosteric modulators, duplicate retest, confirmation, HEK293 cells, Fluo-4 calcium flux | shares compounds with MrgX1 PAM | Fluo-4 calcium fluorescence, FDSS | activation (ratio percentage), % at 10 µM | 13% of 1,200 active;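 active = ratio at least 3 SD above the weak peptide control, stable starting fluorescence, no direct agonism earlier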;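 also: compound followed by low BAM8-22 agonist challenge near EC20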
# HEK293 Ca flux: nonspecific calcium signal in parental HEK293, confirmation, counter-screen for MrgX1 antagonist project, parental HEK293 cells, Fluo-4 calcium flux; shares compounds with MrgX1 antag; Fluo-4 calcium fluorescence, FDSS; 2% of 4,000 active; fluorescence ratio F(max-min)/F0 at 10 µM;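 active = duplicate-averaged calcium fluorescence ratio at least three times the standard deviation of buffer wells, a nonspecific response in parental cells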
# HEK293 Ca counter: calcium response in parental HEK293 cells, primary screen, counter-screen for MrgX1 allosteric activator project, cell-based, Fluo-4 calcium flux, duplicate; fluorescence ratio F(max-min)/F0 at 10 µM; Fluo-4 fluorescence ratio; hits give high values; shares compounds with MrgX1 antag; 0.4% of 4,000 active;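 active = calcium fluorescence ratio, averaged over duplicates, at least 3 SD of the buffer-well ratio, meaning a nonspecific response in receptor-free cells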;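 also: untransfected parental HEK293 lacking MrgX1 used as counterscreen for MrgX1 allosteric activators; fluorescence change taken during the second addition on a kinetic imager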
# HEK293 Ca cntr2: calcium response in parental HEK293 cells, primary screen, counter-screen for MrgX1 agonist project, cell-based, Fluo-4 calcium flux, duplicate, agonist mode | 8.7% of 4,000 active | fluorescence ratio F(max-min)/F0 at 10 µM | AID 624115, 2012 | Fluo-4 calcium fluorescence (FDSS); hits give high values | shares compounds with MrgX1 antag;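 active = calcium fluorescence ratio at least three times the spread of buffer wells, meaning a non-specific response in parental cells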
# Numbers without * were called inactive; i = inactive; . = not tested or not shown.
SMILES,MrgX1 PAM,RGS4 block,RGS4 pot,MrgX1 agonist,MrgX1 antag,MrgX1 PAM conf,HEK293 Ca flux,HEK293 Ca counter,HEK293 Ca cntr2
CC(=O)Cc1nsc(NC(=O)c2ccc(-c3cc(Cl)ccc3Cl)o2)n1,40*,i,i,i,i,32%*,i,i,i
CC1CCC(C(C)C)C(OC(=O)CSc2nc(N)cc(=O)[nH]2)C1 (configuration not stated),i,i,i,i,i,.,.,.,.
CS(=O)(=O)N(CC(=O)N1CCN(c2ccc(F)cc2)CC1)c1ccc(F)c(Cl)c1,6.8*,i,i,i,i,i,i,i,i
CC(C)(C)c1nnc(NS(=O)(=O)c2cc(Cl)ccc2Cl)s1,12*,i,i,i,i,i,i,i,i
O=C(c1cc(-c2ccccc2)nc2ccccc12)N1CCOCC1,i,i,i,i,i,.,.,.,.
CCOc1ccc(CCNC(=O)c2ccc(C)c(NC3=NC4CS(=O)(=O)CC4S3)c2)cc1 (configuration not stated),i,i,i,i,i,.,.,.,.
Cn1c(-c2ccccc2)cc2onc(-c3ccccc3)c2c1=O,12*,.,.,i,i,21%*,i,i,i
O=C(NCCCNC(=O)c1ccc(-c2cccc(Cl)c2)o1)c1cnccn1,13*,i,i,i,i,i,i,i,i
COC(=O)CC1=C(C(=O)OC)C(c2ccncc2)C(C#N)=C(N)O1 (configuration not stated),i,i,i,i,i,.,.,.,.
COC(=O)C1=C(C)OC(N)=C(C#N)C1c1ccco1 (configuration not stated),i,i,i,i,i,.,.,.,.
C=C(C)COc1ccc2c(C)c(CCC(=O)N3C[C@H]4C[C@@H](C3)c3cccc(=O)n3C4)c(=O)oc2c1,28*,i,i,i,i,i,i,i,i
COc1ccc(CNC(=O)[C@@H](NC(=O)C2CCN(S(=O)(=O)c3ccc(C)cc3)CC2)C(C)C)cc1OC,i,i,i,i,i,.,.,.,.
COc1cccc(C(=O)Nc2nnc(-c3ccccc3)s2)c1OC,10*,i,i,i,i,i,i,i,i
C=C(C)Cn1c(-c2ccc(OC)cc2)nc2ccccc21,7*,i,i,i,i,i,i,i,i
CCCc1c(C(=O)Nc2ccc(F)cc2F)cnn1-c1ccccc1,11*,i,i,i,i,i,i,i,i
Nc1nnnn1/N=C/c1cccc(OCc2ccccc2Cl)c1,i,i,i,i,i,.,.,.,.
c1ccc2c(CCNc3ncnc4nc[nH]c34)c[nH]c2c1,7*,i,i,i,i,9.4%*,i,i,i
Cn1c(=O)c2c(nc(N3CCCCCC3)n2Cc2cccc3ccccc23)n(C)c1=O,7.5*,i,i,i,i,i,i,51*,i
CS(=O)(=O)c1ccc2nc(NC(=O)c3cccs3)sc2c1,24*,.,.,i,i,17%*,i,i,i
O=C(NCCCO)c1ccc2[nH]c3c(c2c1)CCCC3,i,i,i,i,i,.,.,.,.
O=C(Cc1ccc(Br)cc1)N(Cc1ccccc1)c1ccccn1,7.3*,i,i,i,i,i,i,i,i
O=C(CSc1c2c(nc3cc(Cl)ccc13)CCCC2)NCCCN1CCOCC1,i,i,i,i,i,.,.,.,.
COc1ccccc1NCC(O)Cn1c2ccccc2c2ccccc21 (configuration not stated),i,i,i,i,i,.,.,.,.
COc1ccc(OC)c(N(CC(=O)N2CCCCC2)S(=O)(=O)c2ccc(OC)c(OC)c2)c1,i,i,i,i,i,.,.,.,.
CN(C)CCCNC(=O)c1cc(C(=O)c2cccc(Cl)c2Cl)c[nH]1,i,i,i,i,i,.,.,.,.
SMILES,MrgX1 PAM,RGS4 block,RGS4 pot,MrgX1 agonist,MrgX1 antag,MrgX1 PAM conf,HEK293 Ca flux,HEK293 Ca counter,HEK293 Ca cntr2
CCN1CCN(c2ncnc3sc(C)c(-c4ccccc4)c23)CC1,i,i,i,i,i,.,.,.,.
COCCN(Cc1cc2cc(C)ccc2nc1Cl)C(=O)Nc1ccccc1OC,i,i,i,i,i,.,.,.,.
COc1ccc(S(=O)(=O)N2CCOCC2)cc1NC(=O)CSc1nnc(N)s1,i,i,i,i,i,.,.,.,.
Cc1nn(C)c(Nc2ccc(Br)cc2)c1Br,8.2*,i,i,i,i,i,i,i,i
Cc1ccc(S(=O)(=O)N/N=C2/CC(c3ccccc3)Oc3ccccc32)cc1[N+](=O)[O-] (configuration not stated),i,i,i,i,i,.,.,.,.
O=C(CCc1ccccc1)NC(=S)Nc1cccc(Br)c1,9*,i,i,i,i,i,i,i,i
COc1ccc(C2=NS(=O)(=O)N(C)C(C(=O)NC3CCCCC3)=C2)cc1OC,i,i,i,i,i,.,.,.,.
Cc1c(Br)c([N+](=O)[O-])nn1CCCC(=O)N1CCN(c2ccccc2)CC1,i,i,i,i,i,.,.,.,.
Cc1ccc(C)n1-n1c(C)nc2sc(-c3ccccc3)cc2c1=O,19*,i,i,i,i,i,i,i,i
Cc1ccc(C#N)c(SCC(=O)Nc2nccs2)n1,i,i,i,i,i,.,.,.,.
CCc1c(C)nc2cc(-c3ccc(OC)c(OC)c3)nn2c1N1CCCC1,17*,i,i,i,i,i,i,i,i
O=C(CN1CCC(O)(c2cccc(F)c2)CC1)NCCc1c[nH]c2ccccc12,7.6*,i,i,i,i,i,i,i,i
